# Assay results from ChEMBL document CHEMBL1781935, “Amberlite-IRA-402 (OH) ion exchange resin mediated synthesis of indolizines, pyrrolo [1,2-a] quinolines and isoquinolines: antibacterial and antifungal evaluation of the products” (2011).
# The source made the active and inactive calls. The calls are words filed in the database; no cut-off is given here.
# Columns and labels:
# Vibrio cholerae [1] = assay: Antibacterial activity against Vibrio cholerae isolate 7201; assay type: functional
# Pseudomonas aeruginosa [2] = assay: Antibacterial activity against Pseudomonas aeruginosa ATCC 27853 at 1 to 1000 ug/ml after overnight incubation by disc diffusion method; assay type: functional
# Procedure, shortened: (§1)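 Disc diffusion on Mueller-Hinton agar. Plates seeded with 0.1 ml bacterial suspension (2 × 10^6 cfu/ml). Sterile 6 mm paper discs were impregnated with compound solutions at 1–1000 µg/ml and incubated at 37 °C overnight. Read-out was the diameter of the clear inhibition zone. Stocks were 1 mg/ml in 4% Tween 80 or 4% propylene glycol.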
# Klebsiella pneumoniae [3] = assay: Antibacterial activity against Klebsiella pneumoniae isolate J/1/4; assay type: functional
# Procedure, shortened: (§2)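 MIC by broth and agar dilution. Broth: 0.1 ml suspension (2 × 10^6 cfu/ml) in Mueller-Hinton broth with test drug at 1–1000 µg/ml, 37 °C overnight. Agar: serial drug dilutions in Mueller-Hinton agar, spot-inoculated with 2 × 10^6 cfu/spot, 37 °C for 24 h. MIC was the lowest concentration with no visible growth. Antibiotic controls were included.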
# Klebsiella pneumoniae [4] = assay: Antibacterial activity against Klebsiella pneumoniae isolate J/1/4 at 1 to 1000 ug/ml after overnight incubation by disc diffusion method; assay type: functional; procedure, shortened: as §1
# Pseudomonas aeruginosa [5] = assay: Antibacterial activity against Pseudomonas aeruginosa ATCC 27853; assay type: functional; procedure, shortened: as §2
# Salmonella typhimurium [6] = assay: Antibacterial activity against Salmonella Typhimurium isolate 11; assay type: functional, Salmonella enterica subsp. enterica serovar Typhimurium; conditions: Salmonella enterica; procedure, shortened: as §2
# Micrococcus luteus [7] = assay: Antibacterial activity against Micrococcus luteus AGD1; assay type: functional; procedure, shortened: as §2
# Escherichia coli [8] = assay: Antibacterial activity against Escherichia coli ATCC 25938 at 1 to 1000 ug/ml after overnight incubation by disc diffusion method; assay type: functional; procedure, shortened: as §1
# Salmonella typhi [9] = assay: Antibacterial activity against Salmonella typhi DIRW; assay type: functional, Salmonella enterica subsp. enterica serovar Typhi; conditions: Salmonella enterica
# Bacillus subtilis [10] = assay: Antibacterial activity against Bacillus subtilis UC564; assay type: functional; procedure, shortened: as §2
# Vibrio parahaemolyticus [11] = assay: Antibacterial activity against Vibrio parahaemolyticus isolate 72016; assay type: functional; procedure, shortened: as §2
# Salmonella typhimurium [12] = assay: Antibacterial activity against Salmonella Typhimurium isolate 11 at 1 to 1000 ug/ml after overnight incubation by disc diffusion method; assay type: functional, organism-based; conditions: Salmonella enterica subsp. enterica serovar Typhimurium; procedure, shortened: as §1
# Escherichia coli [13] = assay: Antibacterial activity against Escherichia coli ATCC 25938 at 10 to 80 ug/ml after overnight incubation by broth dilution method; assay type: functional, organism-based
# Procedure, shortened: (§3)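 Bactericidal testing with double-fold drug dilutions in Mueller-Hinton broth. Tubes inoculated with 1 ml suspension (2 × 10^6 cfu/ml) and shaken at 200 rpm at 37 °C for 24 h. Drug was added at mid-logarithmic growth. Viable colony counts were taken from 1.0 ml aliquots plated on nutrient agar.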
# Bacillus subtilis [14] = assay: Antibacterial activity against Bacillus subtilis UC564 at 10 to 80 ug/ml after overnight incubation by broth dilution method; assay type: functional, organism-based; procedure, shortened: as §3
# Shigella dysenteriae [15] = assay: Antibacterial activity against Shigella dysenteriae isolate 3 at 10 to 80 ug/ml after overnight incubation by broth dilution method; assay type: functional, organism-based
# Shigella flexneri [16] = assay: Antibacterial activity against Shigella flexneri DN13 at 1 to 1000 ug/ml after overnight incubation by disc diffusion method; assay type: functional; procedure, shortened: as §1
# Vibrio parahaemolyticus [17] = assay: Antibacterial activity against Vibrio parahaemolyticus isolate 72016 at 1 to 1000 ug/ml after overnight incubation by disc diffusion method; assay type: functional; procedure, shortened: as §1
# Shigella dysenteriae [18] = assay: Antibacterial activity against Shigella dysenteriae isolate 3 at 1 to 1000 ug/ml after overnight incubation by disc diffusion method; assay type: functional
# Micrococcus luteus [19] = assay: Antibacterial activity against Micrococcus luteus AGD1 at 1 to 1000 ug/ml after overnight incubation by disc diffusion method; assay type: functional; procedure, shortened: as §1
# Pseudomonas aeruginosa [20] = assay: Antibacterial activity against Pseudomonas aeruginosa ATCC 27853 at 10 to 80 ug/ml after overnight incubation by broth dilution method; assay type: functional, organism-based; procedure, shortened: as §3
# Staphylococcus aureus [21] = assay: Antibacterial activity against Staphylococcus aureus ATCC 25923; assay type: functional; procedure, shortened: as §2
# Vibrio cholerae [22] = assay: Antibacterial activity against Vibrio cholerae isolate 7201 at 10 to 80 ug/ml after overnight incubation by broth dilution method; assay type: functional, organism-based
# Vibrio cholerae [23] = assay: Antibacterial activity against Vibrio cholerae isolate 720 at 1 to 1000 ug/ml after overnight incubation by disc diffusion method; assay type: functional
# Shigella flexneri [24] = assay: Antibacterial activity against Shigella flexneri DN13; assay type: functional; procedure, shortened: as §2
# Enterococcus faecalis [25] = assay: Antibacterial activity against Enterococcus faecalis isolate 29212 at 1 to 1000 ug/ml after overnight incubation by disc diffusion method; assay type: functional; procedure, shortened: as §1
# Enterococcus faecalis [26] = assay: Antibacterial activity against Streptococcus faecalis isolate 29212; assay type: functional; procedure, shortened: as §2
# Staphylococcus aureus [27] = assay: Antibacterial activity against Staphylococcus aureus ATCC 25923 at 1 to 1000 ug/ml after overnight incubation by disc diffusion method; assay type: functional; procedure, shortened: as §1
# Bacillus subtilis [28] = assay: Antibacterial activity against Bacillus subtilis UC564 at 1 to 1000 ug/ml after overnight incubation by disc diffusion method; assay type: functional; procedure, shortened: as §1
# Shigella dysenteriae [29] = assay: Antibacterial activity against Shigella dysenteriae isolate 3; assay type: functional
# Staphylococcus aureus [30] = assay: Antibacterial activity against Staphylococcus aureus ATCC 25923 at 10 to 80 ug/ml after overnight incubation by broth dilution method; assay type: functional, organism-based; procedure, shortened: as §3
# Vibrio cholerae [31] = assay: Antibacterial activity against Vibrio cholerae isolate 7201 at 1 to 1000 ug/ml after overnight incubation by disc diffusion method; assay type: functional
# Escherichia coli [32] = assay: Antibacterial activity against Escherichia coli ATCC 25938; assay type: functional; procedure, shortened: as §2
# Salmonella typhi [33] = assay: Antibacterial activity against Salmonella typhi DIRW at 1 to 1000 ug/ml after overnight incubation by disc diffusion method; assay type: functional
# [34] = Salmonella enterica subsp. enterica serovar Typhi
SMILES,MIC (Vibrio cholerae [1]) [µg/mL],diameter of the inhibition zone (DIZ) (Pseudomonas aeruginosa [2]),MIC (Klebsiella pneumoniae [3]) [µg/mL],diameter of the inhibition zone (DIZ) (Klebsiella pneumoniae [4]) [mm],MIC (Pseudomonas aeruginosa [5]) [µg/mL],MIC (Salmonella typhimurium [6]) [µg/mL],MIC (Micrococcus luteus [7]) [µg/mL],diameter of the inhibition zone (DIZ) (Escherichia coli [8]),MIC (Salmonella typhi [9]) [µg/mL],MIC (Bacillus subtilis [10]) [µg/mL],MIC (Vibrio parahaemolyticus [11]) [µg/mL],diameter of the inhibition zone (DIZ) (Salmonella typhimurium [12]),diameter of the inhibition zone (DIZ) (Shigella flexneri [16]),diameter of the inhibition zone (DIZ) (Vibrio parahaemolyticus [17]),diameter of the inhibition zone (DIZ) (Shigella dysenteriae [18]) [mm],diameter of the inhibition zone (DIZ) (Micrococcus luteus [19]),MIC (Staphylococcus aureus [21]) [µg/mL],diameter of the inhibition zone (DIZ) (Vibrio cholerae [23]),MIC (Shigella flexneri [24]) [µg/mL],diameter of the inhibition zone (DIZ) (Enterococcus faecalis [25]),further results
N#Cc1cc2ccccn2c1C(=O)c1ccccc1,16,inactive,64,8.9,> 500,500,256,inactive,500,16,256,inactive,inactive,7.5 mm,9,7.5 mm,32,10 mm,500,inactive,Activity (Escherichia coli [13]): Active; Activity (Bacillus subtilis [14]): Active; Activity (Shigella dysenteriae [15]): Active; Activity (Pseudomonas aeruginosa [20]): Active; Activity (Vibrio cholerae [22]): Active; MIC (Enterococcus faecalis [26]): 500 µg/mL; diameter of the inhibition zone (DIZ) (Staphylococcus aureus [27]): 12.1 mm; diameter of the inhibition zone (DIZ) (Bacillus subtilis [28]): 9.7 mm; MIC (Shigella dysenteriae [29]): 128 µg/mL; Activity (Staphylococcus aureus [30]): Active; diameter of the inhibition zone (DIZ) (Vibrio cholerae [31]): 10 mm; MIC (Escherichia coli [32]): > 500 µg/mL; diameter of the inhibition zone (DIZ) (Salmonella typhi [33]; [34]): inactive
COC(=O)c1c(C(=O)OC)c2ccc3ccccc3n2c1C(=O)c1ccccc1,500,inactive,64,10,> 500,500,> 500,12.1 mm,128,32,> 500,inactive,inactive,inactive,11.5,inactive,500,inactive,500,12 mm,Activity (Escherichia coli [13]): Active; Activity (Bacillus subtilis [14]): Active; Activity (Shigella dysenteriae [15]): Active; Activity (Pseudomonas aeruginosa [20]): Active; Activity (Vibrio cholerae [22]): Active; MIC (Enterococcus faecalis [26]): 64 µg/mL; diameter of the inhibition zone (DIZ) (Staphylococcus aureus [27]): inactive; diameter of the inhibition zone (DIZ) (Bacillus subtilis [28]): 10.2 mm; MIC (Shigella dysenteriae [29]): 16 µg/mL; Activity (Staphylococcus aureus [30]): Active; diameter of the inhibition zone (DIZ) (Vibrio cholerae [31]): inactive; MIC (Escherichia coli [32]): > 500 µg/mL; diameter of the inhibition zone (DIZ) (Salmonella typhi [33]): 7.5 mm
CCOC(=O)c1c(C(=O)OCC)c2ccc3ccccc3n2c1C(=O)c1ccccc1,128,9.7 mm,256,8.6,32,> 500,500,8.1 mm,500,16,64,inactive,inactive,9.3 mm,11.1,inactive,64,7.7 mm,> 500,inactive,Activity (Escherichia coli [13]): Active; Activity (Bacillus subtilis [14]): Active; Activity (Shigella dysenteriae [15]): Active; Activity (Pseudomonas aeruginosa [20]): Active; Activity (Vibrio cholerae [22]): Active; MIC (Enterococcus faecalis [26]): 500 µg/mL; diameter of the inhibition zone (DIZ) (Staphylococcus aureus [27]): 10.2 mm; diameter of the inhibition zone (DIZ) (Bacillus subtilis [28]): 10 mm; MIC (Shigella dysenteriae [29]): 32 µg/mL; Activity (Staphylococcus aureus [30]): Active; diameter of the inhibition zone (DIZ) (Vibrio cholerae [31]): 7.7 mm; MIC (Escherichia coli [32]): > 500 µg/mL; diameter of the inhibition zone (DIZ) (Salmonella typhi [33]; [34]): inactive
CCOC(=O)c1cc(C(=O)c2ccccc2)n2ccc3ccccc3c12,32,11 mm,256,8.5,64,256,500,11.2 mm,> 500,64,256,inactive,7.1 mm,8 mm,9.7,8.1 mm,256,10.2 mm,256,7 mm,MIC (Enterococcus faecalis [26]): 256 µg/mL; diameter of the inhibition zone (DIZ) (Staphylococcus aureus [27]): 8.3 mm; diameter of the inhibition zone (DIZ) (Bacillus subtilis [28]): 11.4 mm; MIC (Shigella dysenteriae [29]): 128 µg/mL; diameter of the inhibition zone (DIZ) (Vibrio cholerae [31]): 10.2 mm; MIC (Escherichia coli [32]): 64 µg/mL; diameter of the inhibition zone (DIZ) (Salmonella typhi [33]; [34]): inactive
